ChEMBL document CHEMBL1140702, “New celecoxib derivatives as anti-inflammatory agents” (J Med Chem, 2008)

How the values were obtained:
Rattus norvegicus [1] = assay: Antiinflammatory activity in Wistar rat assessed as inhibition of carrageenan-induced paw edema at 10 mg/kg, po after 7 hrs relative to celecoxib; assay type: functional; details: for inhibition in vivo at 10 mg/kg: Rattus norvegicus, Wistar, po, 7 h
How it was run: (§1)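 Male Wistar rats (140–150 g; n = 6–12/group) given 50 µL of 1% carrageenan subcutaneously into the right hind paw subplantar region. Oral test doses. Edema is the pre- versus post-treatment volume difference (mL), read by water-displacement plethysmometer.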

Rattus norvegicus [2] = assay: Antiinflammatory activity in Wistar rat assessed as inhibition of carrageenan-induced paw edema at 10 mg/kg, po after 6 hrs relative to celecoxib; assay type: functional; details: for inhibition in vivo at 10 mg/kg: Rattus norvegicus, Wistar, po, 6 h; how it was run: as §1
Rattus norvegicus [3] = assay: Antiinflammatory activity in Wistar rat assessed as inhibition of carrageenan-induced paw edema at 10 mg/kg, po after 4 hrs relative to celecoxib; assay type: functional; details: for inhibition in vivo at 10 mg/kg: Rattus norvegicus, Wistar, po, 4 h; how it was run: as §1
Rattus norvegicus [4] = assay: Inhibition of ethanol-induced gastric mucosal damage in Wistar rat at 60 mg/kg, po; assay type: functional; details: Gastric mucosa
How it was run: (§2)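 After 24 h fasting, male Wistar rats (140–160 g; n = 10) received oral 0.5 mL acidified ethanol (98% ethanol in 200 mmol/l HCl), with oral test doses and methylcellulose vehicle. Stomachs removed 1 h later and scored blind on a 0–4 scale. Lesion index = lesion number × severity. % inhibition calculated against control lesion index.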

Rattus norvegicus [5] = assay: Analgesic activity in acute model Wistar rat assessed as reversal of carrageenan-induced hind paw edema at 10 mg/kg, po after 60 mins by mechanical hyperalgesia test relative to celecoxib; assay type: functional
How it was run: (§3)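 Randall-Selitto test: male Wistar rats (140–190 g; n = 8–12/group), carrageenan injected subcutaneously in the subplantar right hind paw. Basal paw-withdrawal pressure threshold (g) measured before carrageenan, then after oral dosing at 30, 60, 120 and 180 min. Maximal threshold reduction develops 2–3 h post-injection. Analgesia expressed as % reversal of hyperalgesia.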

Rattus norvegicus [6] = assay: Inhibition of ethanol-induced gastric mucosal damage in Wistar rat assessed as ulcer index at 15 mg/kg, po; assay type: functional, Gastric mucosa; how it was run: as §2
Rattus norvegicus [7] = assay: Analgesic activity in chronic model Wistar rat assessed as reversal of carrageenan-induced hind paw edema at 10 mg/kg, po after 60 mins by mechanical hyperalgesia test relative to celecoxib; assay type: functional; how it was run: as §3
Rattus norvegicus [8] = assay: Analgesic activity in acute model Wistar rat assessed as reversal of carrageenan-induced hind paw edema at 30 mg/kg, po after 180 mins by mechanical hyperalgesia test relative to celecoxib; assay type: functional; how it was run: as §3
Rattus norvegicus [9] = assay: Inhibition of ethanol-induced gastric mucosal damage in Wistar rat assessed as ulcer index at 30 mg/kg, po; assay type: functional, Gastric mucosa; how it was run: as §2
Rattus norvegicus [10] = assay: Antiinflammatory activity in Wistar rat assessed as inhibition of carrageenan-induced paw edema
Rattus norvegicus [11] = assay: Analgesic activity in chronic model Wistar rat assessed as reversal of carrageenan-induced hind paw edema at 10 mg/kg, po after 180 mins by mechanical hyperalgesia test relative to celecoxib; assay type: functional; how it was run: as §3
Rattus norvegicus [12] = assay: Analgesic activity in chronic model Wistar rat assessed as reversal of carrageenan-induced hind paw edema at 10 mg/kg, po after 30 mins by mechanical hyperalgesia test relative to celecoxib; assay type: functional; how it was run: as §3
Rattus norvegicus [13] = assay: Analgesic activity in chronic model Wistar rat assessed as reversal of carrageenan-induced hind paw edema at 30 mg/kg, po after 60 mins by mechanical hyperalgesia test relative to celecoxib; assay type: functional; how it was run: as §3
Rattus norvegicus [14] = assay: Analgesic activity in acute model Wistar rat assessed as reversal of carrageenan-induced hind paw edema at 10 mg/kg, po after 180 mins by mechanical hyperalgesia test relative to celecoxib; assay type: functional; how it was run: as §3
Rattus norvegicus [15] = assay: Analgesic activity in chronic model Wistar rat assessed as reversal of carrageenan-induced hind paw edema at 30 mg/kg, po after 30 mins by mechanical hyperalgesia test relative to celecoxib; assay type: functional; how it was run: as §3
Rattus norvegicus [16] = assay: Analgesic activity in chronic model Wistar rat assessed as reversal of carrageenan-induced hind paw edema at 30 mg/kg, po after 180 mins by mechanical hyperalgesia test relative to celecoxib; assay type: functional; how it was run: as §3
Rattus norvegicus [17] = assay: Analgesic activity in chronic model Wistar rat assessed as reversal of carrageenan-induced hind paw edema at 30 mg/kg, po after 120 mins by mechanical hyperalgesia test relative to celecoxib; assay type: functional; how it was run: as §3
Rattus norvegicus [18] = assay: Inhibition of ethanol-induced gastric mucosal damage in Wistar rat assessed as ulcer index at 60 mg/kg, po; assay type: functional, Gastric mucosa; how it was run: as §2
Rattus norvegicus [19] = assay: Analgesic activity in acute model Wistar rat assessed as reversal of carrageenan-induced hind paw edema at 30 mg/kg, po after 60 mins by mechanical hyperalgesia test relative to celecoxib; assay type: functional; how it was run: as §3
Rattus norvegicus [20] = assay: Analgesic activity in chronic model Wistar rat assessed as reversal of carrageenan-induced hind paw edema at 10 mg/kg, po after 120 mins by mechanical hyperalgesia test relative to celecoxib; assay type: functional; how it was run: as §3
Rattus norvegicus [21] = assay: Inhibition of ethanol-induced gastric mucosal damage in Wistar rat at 15 mg/kg, po; assay type: functional; details: Gastric mucosa; how it was run: as §2
Rattus norvegicus [22] = assay: Effect on acetic acid-induced chronic gastric ulcer Wistar rat assessed as area of ulcer at 30 mg/kg, po; assay type: functional, Stomach
How it was run: (§4)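 Chronic ulcer (Okabe method): under ether anesthesia, male Wistar rats (150–170 g) had 0.05 mL 20% acetic acid injected into the submucosa of the anterior glandular stomach wall via laparotomy. Oral dosing with methylcellulose vehicle control. Killed after 12 days. Ulcer area taken as length × width (mm²); body-weight change recorded.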

Rattus norvegicus [23] = assay: Analgesic activity in acute model Wistar rat assessed as reversal of carrageenan-induced hind paw edema at 10 mg/kg, po after 120 mins by mechanical hyperalgesia test relative to celecoxib; assay type: functional; how it was run: as §3
Rattus norvegicus [24] = assay: Increase in body weight in acetic acid-induced chronic gastric ulcer Wistar rat at 30 mg/kg, po; assay type: functional, Stomach; how it was run: as §4
Rattus norvegicus [25] = assay: Antiinflammatory activity in Wistar rat assessed as inhibition of carrageenan-induced paw edema after 4 hrs; assay type: functional
Rattus norvegicus [26] = assay: Inhibition of ethanol-induced gastric mucosal damage in Wistar rat at 30 mg/kg, po; assay type: functional; details: Gastric mucosa; how it was run: as §2
Rattus norvegicus [27] = assay: Analgesic activity in acute model Wistar rat assessed as reversal of carrageenan-induced hind paw edema at 30 mg/kg, po after 120 mins by mechanical hyperalgesia test relative to celecoxib; assay type: functional; how it was run: as §3
Rattus norvegicus [28] = assay: Increase in body weight in acetic acid-induced chronic gastric ulcer Wistar rat at 2.0 mg/kg, po; assay type: functional, Stomach; how it was run: as §4
Rattus norvegicus [29] = assay: Effect on acetic acid-induced chronic gastric ulcer Wistar rat assessed as area of ulcer at 2.0 mg/kg, po; assay type: functional, Stomach; how it was run: as §4

## Cc1ccc(-c2cc(C(F)(F)F)nn2-c2ccc(S(=O)(=O)NOCCC(=O)[O-])cc2)cc1.[Na+]
Rattus norvegicus [1]
  Inhibition: 24.9%
Rattus norvegicus [2]
  Inhibition: 33.9%
Rattus norvegicus [3]
  inhibition in vivo at 10 mg/kg: 32%

## Cc1ccc(-c2cc(C(F)(F)F)nn2-c2ccc(S(=O)(=O)NOCC(=O)O)cc2)cc1 [listing 1 of 2 here]
Rattus norvegicus [1]
  Inhibition: 17.1%
Rattus norvegicus [2]
  Inhibition: 21.3%
Rattus norvegicus [3]
  Inhibition: 13.1%

## CCOC(=O)CONS(=O)(=O)c1ccc(-n2nc(C(F)(F)F)cc2-c2ccc(C)cc2)cc1
Rattus norvegicus [1]
  inhibition in vivo at 10 mg/kg: 20.6%
Rattus norvegicus [2]
  inhibition in vivo at 10 mg/kg: 23.1%
Rattus norvegicus [3]
  inhibition in vivo at 10 mg/kg: 13.3%

## Cc1ccc(-c2cc(C(F)(F)F)nn2-c2ccc(S(=O)(=O)NO[C@@H](C)C(=O)O)cc2)cc1
Rattus norvegicus [1]
  inhibition in vivo at 10 mg/kg: -6.3%
Rattus norvegicus [2]
  inhibition in vivo at 10 mg/kg: -9.3%
Rattus norvegicus [3]
  inhibition in vivo at 10 mg/kg: 0.9%

## Cc1ccc(-c2cc(C(F)(F)F)nn2-c2ccc(S(=O)(=O)NO[C@H](C)C(=O)O)cc2)cc1
Rattus norvegicus [1]
  inhibition in vivo at 10 mg/kg: 6.7%
Rattus norvegicus [2]
  inhibition in vivo at 10 mg/kg: 15.3%
Rattus norvegicus [3]
  inhibition in vivo at 10 mg/kg: 18.4%

## Cc1ccc(-c2cc(C(F)(F)F)nn2-c2ccc(S(=O)(=O)NOCCC(=O)O)cc2)cc1
Rattus norvegicus [1]
  Inhibition: 11.9%
Rattus norvegicus [2]
  Inhibition: 12.8%
Rattus norvegicus [3]
  Inhibition: 23.6%

## Cc1ccc(-c2cc(C(F)(F)F)nn2-c2ccc(S(=O)(=O)NOCC(=O)O)cc2)cc1 [listing 2 of 2 here]
Rattus norvegicus [1]
  inhibition in vivo at 10 mg/kg: 24.7%
Rattus norvegicus [2]
  inhibition in vivo at 10 mg/kg: 33.2%
Rattus norvegicus [3]
  inhibition in vivo at 10 mg/kg: 26%

## CCOC(=O)C(C)ONS(=O)(=O)c1ccc(-n2nc(C(F)(F)F)cc2-c2ccc(C)cc2)cc1 (racemic)
Rattus norvegicus [1]
  inhibition in vivo at 10 mg/kg: 7.3%
Rattus norvegicus [2]
  inhibition in vivo at 10 mg/kg: 15.7%
Rattus norvegicus [3]
  inhibition in vivo at 10 mg/kg: 23.5%

## Cc1ccc(-c2cc(C(F)(F)F)nn2-c2ccc(S(=O)(=O)NOC(C)C(=O)O)cc2)cc1 (racemic; 16)
Rattus norvegicus [4]
  inhibition in vivo at 60 mg/kg: 76%
Rattus norvegicus [5]
  Activity: 24%
Rattus norvegicus [6]
  UI: 43
Rattus norvegicus [1]
  Inhibition: 17.9%
Rattus norvegicus [7]
  Activity: 22%
Rattus norvegicus [8]
  Activity: 35%
Rattus norvegicus [9]
  UI: 35
Rattus norvegicus [10]
  ED30: 8.4 mg/kg
Rattus norvegicus [11]
  Activity: 20%
Rattus norvegicus [12]
  Activity: 23%
Rattus norvegicus [13]
  Activity: 54%
Rattus norvegicus [14]
  Activity: 15%
Rattus norvegicus [15]
  Activity: 42%
Rattus norvegicus [2]
  Inhibition: 31.1%
Rattus norvegicus [16]
  Activity: 19%
Rattus norvegicus [17]
  Activity: 34%
Rattus norvegicus [18]
  UI: 15.8
Rattus norvegicus [19]
  Activity: 89%
Rattus norvegicus [20]
  Activity: 28%
Rattus norvegicus [21]
  inhibition in vivo at 15 mg/kg: 35%
Rattus norvegicus [22]
  Activity: 2.4 mm2
Rattus norvegicus [23]
  Activity: 30%
Rattus norvegicus [24]
  Activity: 43 g
Rattus norvegicus [25]
  ED30: 5.7 mg/kg
Rattus norvegicus [26]
  inhibition in vivo at 30 mg/kg: 43%
Rattus norvegicus [3]
  Inhibition: 41%
Rattus norvegicus [27]
  Activity: 59%

## Cc1ccc(-c2cc(C(F)(F)F)nn2-c2ccc(S(=O)(=O)NOC(C)C(=O)O)cc2)cc1 (racemic; 21)
Rattus norvegicus [1]
  inhibition in vivo at 10 mg/kg: 16.2%
Rattus norvegicus [2]
  inhibition in vivo at 10 mg/kg: 21.8%
Rattus norvegicus [3]
  inhibition in vivo at 10 mg/kg: 38.4%

## Cc1ccc(-c2cc(C(F)(F)F)nn2-c2ccc(S(N)(=O)=O)cc2)cc1 [CELECOXIB]
Rattus norvegicus [4]
  inhibition in vivo at 60 mg/kg: 55%
Rattus norvegicus [5]
  Activity: 0%
Rattus norvegicus [6]
  UI: 80.6
Rattus norvegicus [1]
  inhibition in vivo at 10 mg/kg: 12.3%
Rattus norvegicus [7]
  Activity: 17%
Rattus norvegicus [8]
  Activity: 0%
Rattus norvegicus [9]
  UI: 49.4
Rattus norvegicus [10]
  ED30: > 30 mg/kg
Rattus norvegicus [11]
  Activity: 0%
Rattus norvegicus [12]
  Activity: 24%
Rattus norvegicus [13]
  Activity: 34%
Rattus norvegicus [14]
  Activity: 0%
Rattus norvegicus [15]
  Activity: 54%
Rattus norvegicus [2]
  inhibition in vivo at 10 mg/kg: 18.6%
Rattus norvegicus [16]
  Activity: 26%
Rattus norvegicus [17]
  Activity: 34%
Rattus norvegicus [18]
  UI: 44.4
Rattus norvegicus [19]
  Activity: 24%
Rattus norvegicus [20]
  Activity: 0%
Rattus norvegicus [21]
  inhibition in vivo at 15 mg/kg: 18%
Rattus norvegicus [22]
  Activity: 8.2 mm2
Rattus norvegicus [23]
  Activity: 0%
Rattus norvegicus [24]
  Activity: 32 g
Rattus norvegicus [25]
  ED30: 23 mg/kg
Rattus norvegicus [26]
  inhibition in vivo at 30 mg/kg: 19%
Rattus norvegicus [3]
  inhibition in vivo at 10 mg/kg: 24.2%
Rattus norvegicus [27]
  Activity: 3%

## COc1ccc2c(c1)c(CC(=O)O)c(C)n2C(=O)c1ccc(Cl)cc1 [INDOMETHACIN]
Rattus norvegicus [28]
  Activity: 2 g
Rattus norvegicus [29]
  Activity: 39 mm2
